Test results reported in ChEMBL document CHEMBL3872208, “Synthesis and pharmacological characterization of novel N-(trans-4-(2-(4-(benzo[d]isothiazol-3-yl)piperazin-1-yl)ethyl)cyclohexyl)amides as potential multireceptor atypical antipsychotics” (Eur J Med Chem, 2016).

What was measured:
CHO = assay: Selectivity ratio of Ki for displacement of [3H]spiperone from recombinant human D2L receptor expressed in CHO cell membranes to Ki for displacement of [3H]methyl-spiperone from recombinant human D3 receptor expressed in CHO cell membranes
Procedure, shortened: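 D2L binding: CHO membranes (16 µg protein) with 0.3 nM [3H]methyl-spiperone in 50 mM Tris-HCl pH 7.4, 120 mM NaCl, 10 mM MgCl2, 1 mM EDTA, with butaclamol for nonspecific binding. D3 binding: membranes (8 µg) with 0.3 nM [3H]methyl-spiperone in the same Tris buffer with 5 mM KCl, 5 mM MgCl2, 5 mM EDTA, with (+)butaclamol for nonspecific binding. Both run 60 min at 22 °C, then GF/B filtration. Ki by Cheng–Prusoff; ratio is D2 Ki/D3 Ki.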

D(2) dopamine receptor [1] = target: T1, D(2) dopamine receptor (Homo sapiens, UniProt P14416); assay: Displacement of [3H]spiperone from recombinant human D2L receptor expressed in CHO cell membranes after 60 mins by scintillation counting method
T1 sequence (P14416 whole entry): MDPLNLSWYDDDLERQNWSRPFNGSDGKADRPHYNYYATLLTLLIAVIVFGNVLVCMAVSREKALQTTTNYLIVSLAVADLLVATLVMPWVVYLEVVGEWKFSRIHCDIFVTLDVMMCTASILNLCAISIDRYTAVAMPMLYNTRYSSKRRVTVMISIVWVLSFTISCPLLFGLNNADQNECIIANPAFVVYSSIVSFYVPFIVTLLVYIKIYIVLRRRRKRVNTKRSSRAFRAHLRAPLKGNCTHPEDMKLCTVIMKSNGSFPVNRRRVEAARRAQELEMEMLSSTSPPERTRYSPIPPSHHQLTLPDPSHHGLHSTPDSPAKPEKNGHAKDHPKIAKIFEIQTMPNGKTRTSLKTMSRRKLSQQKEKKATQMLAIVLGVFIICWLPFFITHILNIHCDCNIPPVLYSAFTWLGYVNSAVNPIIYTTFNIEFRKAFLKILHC

Rattus norvegicus [2] = assay: Reversal of PCP-induced hyperlocomotion activity in ip dosed Sprague-Dawley rat pretreated for 10 mins followed by PCP challenge measured after […]; assay type: functional, organism-based
D(2) dopamine receptor [3] = target: T1, D(2) dopamine receptor; assay: Agonist activity at D2 receptor (unknown origin) expressed in CHOK1 cells co-expressing G-alpha 15 by fluo-4 dye based FLIPR assay; assay type: cell-based, CHO-K1
D(2) dopamine receptor [4] = target: T1, D(2) dopamine receptor; assay: Antagonistic activity at D2 receptor (unknown origin) expressed in CHOK1 cells co-expressing G-alpha 15 assessed as inhibition of dopamine-induced calcium flux by fluo-4 dye based FLIPR assay; assay type: functional, cell-based, CHO-K1
D(3) dopamine receptor [5] = target: T2, D(3) dopamine receptor (Homo sapiens, UniProt P35462); assay: Antagonistic activity at D3 receptor (unknown origin) expressed in cell membranes assessed as inhibition of quinpirole-induced response after 40 mins by [35S]GTPgammaS binding assay; assay type: functional
T2 sequence (P35462 whole entry): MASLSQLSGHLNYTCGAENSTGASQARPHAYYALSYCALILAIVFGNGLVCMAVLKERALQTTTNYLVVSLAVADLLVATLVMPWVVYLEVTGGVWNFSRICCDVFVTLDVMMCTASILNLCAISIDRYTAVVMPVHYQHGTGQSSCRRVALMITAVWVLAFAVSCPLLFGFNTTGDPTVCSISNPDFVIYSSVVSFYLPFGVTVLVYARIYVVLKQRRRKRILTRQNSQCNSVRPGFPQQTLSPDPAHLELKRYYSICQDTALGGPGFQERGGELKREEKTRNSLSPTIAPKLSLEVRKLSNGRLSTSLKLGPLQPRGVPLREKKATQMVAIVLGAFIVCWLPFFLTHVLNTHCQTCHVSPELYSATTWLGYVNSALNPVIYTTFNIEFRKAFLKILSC
Procedure, shortened: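 Membranes (20 mg membrane protein as printed) incubated 40 min at 30 °C in 50 mM Tris pH 7.4, 5 mM MgCl2, 1 mM EDTA, 100 mM NaCl, 1 mM DTT. Mix contained 0.1 nM [35S]GTPγS, GDP, quinpirole as agonist and varied compound concentrations. Nonspecific binding was taken with Gpp(NH)p. Reaction stopped with ice-cold buffer, then GF/C filtration and scintillation counting. Mean IC50 from two experiments, eight concentrations in duplicate.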

D(3) dopamine receptor [6] = target: T2, D(3) dopamine receptor; assay: Agonist activity at D3 receptor (unknown origin) expressed in cell membranes after 40 mins by [35S]GTPgammaS binding assay; assay type: functional
[7] = target: T3, 5-hydroxytryptamine receptor 2A (Homo sapiens, UniProt P28223); assay: Agonist activity at 5-HT2A receptor (unknown origin) expressed in CHOK1 cells co-expressing G-alpha 15 by Fluo-4 dye based FLIPR assay; assay type: cell-based, CHO-K1
T3 sequence (P28223 whole entry): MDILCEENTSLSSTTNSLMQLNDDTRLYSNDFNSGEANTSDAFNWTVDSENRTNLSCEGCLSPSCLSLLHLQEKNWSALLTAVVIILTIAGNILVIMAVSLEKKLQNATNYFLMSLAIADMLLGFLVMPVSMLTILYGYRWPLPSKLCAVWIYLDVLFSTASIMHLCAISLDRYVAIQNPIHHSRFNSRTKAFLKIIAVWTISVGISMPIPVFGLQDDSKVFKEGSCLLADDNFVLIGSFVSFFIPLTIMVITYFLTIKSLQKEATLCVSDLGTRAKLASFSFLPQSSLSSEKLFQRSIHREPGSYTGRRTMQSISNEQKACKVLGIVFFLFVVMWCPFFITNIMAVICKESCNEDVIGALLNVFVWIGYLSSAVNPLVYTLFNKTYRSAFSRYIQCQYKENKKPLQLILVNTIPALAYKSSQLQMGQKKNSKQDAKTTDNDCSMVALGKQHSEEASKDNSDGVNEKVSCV

[8] = target: T3, 5-hydroxytryptamine receptor 2A; assay: Antagonistic activity at 5-HT2A receptor (unknown origin) expressed in CHOK1 cells co-expressing G-alpha 15 assessed as inhibition of serotonin-induced calcium flux by Fluo-4 based FLIPR assay; assay type: functional, cell-based, CHO-K1
[9] = target: T4, 5-hydroxytryptamine receptor 1A (Homo sapiens, UniProt P08908); assay: Antagonistic activity at 5-HT1A receptor (unknown origin) expressed in CHOK1 cells co-expressing G-alpha 15 assessed as inhibition of serotonin-induced calcium flux by Fluo-4 based FLIPR assay; assay type: functional, cell-based, CHO-K1
T4 sequence (P08908 whole entry): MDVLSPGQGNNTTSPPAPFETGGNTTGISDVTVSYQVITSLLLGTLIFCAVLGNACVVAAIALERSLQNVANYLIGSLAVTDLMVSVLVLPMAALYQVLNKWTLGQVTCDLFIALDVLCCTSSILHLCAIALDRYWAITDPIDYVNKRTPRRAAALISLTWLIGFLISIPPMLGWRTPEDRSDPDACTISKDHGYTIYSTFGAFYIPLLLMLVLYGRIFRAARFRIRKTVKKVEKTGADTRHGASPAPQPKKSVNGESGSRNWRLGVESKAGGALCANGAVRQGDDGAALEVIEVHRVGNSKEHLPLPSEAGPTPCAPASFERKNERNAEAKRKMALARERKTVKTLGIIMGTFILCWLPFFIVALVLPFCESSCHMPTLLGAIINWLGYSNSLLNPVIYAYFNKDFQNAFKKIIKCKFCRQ

Rattus norvegicus [10] = assay: Toxicity in Sprague-Dawley rat assessed as cataleptogenic effect by measuring time spent in cataleptic position at 1 to 10 mg/kg, po measured after 0.5 to 2 hrs; assay type: organism-based; settings: in vivo
Procedure, shortened: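 Male SD rats (180–250 g, n = 7) dosed orally at 1.0, 3.0 or 10.0 mg/kg. Forepaws placed on a bar 0.9 cm in diameter, 11 cm high, at 30, 60 and 120 min after dosing. Time held is expressed as a percentage of the 60 s maximum (mean ± SEM).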

[11] = Cmax in Sprague-Dawley rat plasma at 0.5 mg/kg, iv administered as single dose by LC-MS/MS analysis; assay type: ADME, organism-based; set-up: dose 0.5 mg/kg, route intravenous
Procedure, shortened: (§1)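 Male SD rats, single dose: 0.5 mg/kg i.v. or 2.0 mg/kg p.o. Vehicle is 5% DMSO, 10% Solutol HS 15 and 85% PBS. Heparinized blood is sampled at 5, 15 and 30 min and at 1, 2, 4, 8 and 24 h after dosing. Plasma is reported in ng/mL and brain in ng/g. F is derived from the p.o. and i.v. arms.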

[12] = Cmax in Sprague-Dawley rat brain at 2 mg/kg, po administered as single dose by LC-MS/MS analysis; assay type: ADME, organism-based; set-up: dose 2 mg/kg, route oral; procedure, shortened: as §1
[13] = Half life in Sprague-Dawley rat plasma at 0.5 mg/kg, iv administered as single dose by LC-MS/MS analysis; assay type: ADME, organism-based; procedure, shortened: as §1
[14] = Half life in Sprague-Dawley rat plasma at 2.0 mg/kg, po administered as single dose by LC-MS/MS analysis; assay type: ADME, organism-based; procedure, shortened: as §1
[15] = Tmax in Sprague-Dawley rat plasma at 2 mg/kg, po administered as single dose by LC-MS/MS analysis; assay type: ADME, organism-based; procedure, shortened: as §1
[16] = Tmax in Sprague-Dawley rat brain at 2 mg/kg, po administered as single dose by LC-MS/MS analysis; assay type: ADME, organism-based; procedure, shortened: as §1
[17] = AUC (0 to t) in Sprague-Dawley rat plasma at 0.5 mg/kg, iv administered as single dose by LC-MS/MS analysis; assay type: ADME, organism-based; procedure, shortened: as §1
[18] = AUC (0 to t) in Sprague-Dawley rat brain at 0.5 mg/kg, iv administered as single dose by LC-MS/MS analysis; assay type: ADME, organism-based; procedure, shortened: as §1
[19] = Apparent clearance in Sprague-Dawley rat plasma at 0.5 mg/kg, iv administered as single dose by LC-MS/MS analysis; assay type: ADME, organism-based; settings: read-out: CL(app) (converted); procedure, shortened: as §1
[20] = Oral bioavailability in Sprague-Dawley rat plasma at 2 mg/kg administered as single dose by LC-MS/MS analysis; assay type: ADME, organism-based; procedure, shortened: as §1
[21] = target: Voltage-gated inwardly rectifying potassium channel KCNH2 (Homo sapiens, UniProt Q12809)
Chain of Voltage-gated inwardly rectifying potassium channel KCNH2 (Q12809 whole entry): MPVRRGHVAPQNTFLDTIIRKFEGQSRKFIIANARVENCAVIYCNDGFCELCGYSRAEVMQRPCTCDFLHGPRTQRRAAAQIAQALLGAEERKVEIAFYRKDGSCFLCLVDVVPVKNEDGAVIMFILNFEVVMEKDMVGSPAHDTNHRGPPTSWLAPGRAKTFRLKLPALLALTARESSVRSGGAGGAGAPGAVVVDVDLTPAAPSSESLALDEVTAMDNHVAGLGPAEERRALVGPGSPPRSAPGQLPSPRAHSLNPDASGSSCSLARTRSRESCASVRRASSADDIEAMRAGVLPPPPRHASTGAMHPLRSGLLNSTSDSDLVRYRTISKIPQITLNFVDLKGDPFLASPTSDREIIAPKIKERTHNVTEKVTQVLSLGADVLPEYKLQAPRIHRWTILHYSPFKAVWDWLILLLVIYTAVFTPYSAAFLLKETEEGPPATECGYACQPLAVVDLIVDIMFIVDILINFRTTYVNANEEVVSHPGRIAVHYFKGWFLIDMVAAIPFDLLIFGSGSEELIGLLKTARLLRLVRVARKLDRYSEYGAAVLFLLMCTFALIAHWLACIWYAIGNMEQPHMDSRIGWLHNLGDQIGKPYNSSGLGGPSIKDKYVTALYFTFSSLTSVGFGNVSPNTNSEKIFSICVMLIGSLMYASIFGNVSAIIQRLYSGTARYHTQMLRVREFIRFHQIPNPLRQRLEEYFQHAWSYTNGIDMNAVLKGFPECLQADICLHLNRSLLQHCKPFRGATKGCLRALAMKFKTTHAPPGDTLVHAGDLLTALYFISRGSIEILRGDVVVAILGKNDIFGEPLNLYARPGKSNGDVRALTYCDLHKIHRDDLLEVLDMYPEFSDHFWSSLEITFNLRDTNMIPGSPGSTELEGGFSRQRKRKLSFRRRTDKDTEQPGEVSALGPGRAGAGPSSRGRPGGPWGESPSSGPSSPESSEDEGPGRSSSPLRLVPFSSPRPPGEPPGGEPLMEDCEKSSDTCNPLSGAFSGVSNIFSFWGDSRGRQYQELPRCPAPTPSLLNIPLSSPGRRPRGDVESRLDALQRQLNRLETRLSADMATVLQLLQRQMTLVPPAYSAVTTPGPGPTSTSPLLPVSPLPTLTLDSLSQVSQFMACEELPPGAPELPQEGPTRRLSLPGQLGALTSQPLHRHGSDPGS

D(3) dopamine receptor [22] = target: T2, D(3) dopamine receptor; settings: 10 uM
[23] = target: T5, 5-hydroxytryptamine receptor 1A (Homo sapiens) (UniProt P08908); settings: CHO-K1, 10 uM
T5 sequence (whole entry): T4 sequence (P08908 whole entry)

[24] = target: T3, 5-hydroxytryptamine receptor 2A; settings: CHO-K1, 10 uM

Q: Which Ratio Ki (CHO) does the source give for O=C(N[C@H]1CC[C@H](CCN2CCN(c3nsc4ccccc34)CC2)CC1)c1ccco1 here?
A: The Ratio Ki was 22.3.

Q: What about the Ki (D(2) dopamine receptor [1]) of the same compound?
A: Its Ki is 0.0029 µM.

Q: What about the Activity (Rattus norvegicus [2]) of the same compound?
A: The Activity was “Dose-dependent effect”.

Q: What about the EC50 (D(2) dopamine receptor [3]) of the same compound?
A: Its EC50 is > 10 µM.

Q: And the IC50 (D(2) dopamine receptor [4])?
A: The IC50 was 0.0614 µM.

Q: What about the IC50 (D(3) dopamine receptor [5]) of the same compound?
A: The IC50 was 0.00139 µM.

Q: What about the EC50 (D(3) dopamine receptor [6]) of the same compound?
A: Its EC50 is > 10 µM.

Q: And the EC50 [7]?
A: The EC50 was > 10 µM.

Q: What about the IC50 [8] of the same compound?
A: The IC50 was 0.0318 µM.

Q: And the IC50 [9]?
A: The IC50 was 0.0461 µM.

Q: What about the Activity (Rattus norvegicus [10]) of the same compound?
A: The Activity was “Non-Toxic”.

Q: And the Cmax [11]?
A: Its Cmax is 135 ng/mL.

Q: And the Cmax [12]?
A: Its Cmax is 52.8 ng/mL.

Q: What about the half-life [13] of the same compound?
A: The half-life was 0.8 h.

Q: And the half-life [14]?
A: Its half-life is 1.7 h.

Q: And the Tmax [15]?
A: Its Tmax is 0.5 h.

Q: And the Tmax [16]?
A: The Tmax was 2 h.

Q: And the AUC(0-t) [17]?
A: The AUC(0-t) was 106 ng·h/mL.

Q: And the AUC(0-t) [18]?
A: Its AUC(0-t) is 1070 ng·h/mL.

Q: What about the clearance [19] of the same compound?
A: The clearance was 76.7 mL/min/kg.

Q: What about the bioavailability [20] of the same compound?
A: The bioavailability was 13%.

Q: What about the IC50 [21] of the same compound?
A: Its IC50 is 2.11 µM.

Q: What about the inhibition (D(3) dopamine receptor [22]) of the same compound?
A: Its inhibition is 98.6%.

Q: What about the inhibition [23] of the same compound?
A: Its inhibition is 115%.

Q: And the inhibition [24]?
A: Its inhibition is 97%.
